# Test results as given in publication PMC8266253 (Journal of Enzyme Inhibition and Medicinal Chemistry, 2021).
# Substitutions are numbered along the chain they refer to. Read-outs that look alike come from different tables or passages of the source.
# Columns and labels:
# [1] = target: T1, AKR1C1 (Homo sapiens, UniProt Q04828); test: Inhibition assay for recombinant AKR1C1; format: biochemical; conditions: for inhibition at 10 µM: pH 9, read-out: AKR1C1 Inhibition (%) 10 μM
# T1 sequence (Q04828 1-323): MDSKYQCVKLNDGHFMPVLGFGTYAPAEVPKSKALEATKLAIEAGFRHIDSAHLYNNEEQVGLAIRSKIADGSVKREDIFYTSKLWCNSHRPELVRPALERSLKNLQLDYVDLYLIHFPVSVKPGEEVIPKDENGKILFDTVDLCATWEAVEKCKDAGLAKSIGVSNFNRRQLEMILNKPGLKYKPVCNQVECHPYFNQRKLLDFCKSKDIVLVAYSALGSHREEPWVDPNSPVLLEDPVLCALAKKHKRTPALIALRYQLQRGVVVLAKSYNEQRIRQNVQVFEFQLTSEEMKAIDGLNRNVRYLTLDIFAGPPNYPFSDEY
# In short: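 Human recombinant AKR1C1 oxidising 1-acenaphthenol (90 µM final) with 2.3 mM NAD⁺, in 0.09 M potassium phosphate pH 9.0, 0.005% Triton X-114, 0.05% DMSO. Test compound is added in DMSO, and 0.1 µM enzyme starts the reaction. NADH rise at 340 nm gives initial velocities. Runs are in duplicate, two independent experiments. IC50 comes from residual activity vs log inhibitor; inhibition type, KM, KI and α come from kinetic fitting.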
# [2] = target: T2, AKR1C2 (Homo sapiens, UniProt P52895); test: Inhibition assay for recombinant AKR1C2; format: biochemical; conditions: for inhibition at 10 µM: pH 9, read-out: AKR1C2 Inhibition (%) 10 μM
# T2 sequence (P52895 1-323): T1 sequence (Q04828 1-323) with T38V, R47H, L54V, C87S, V151M, R170H, Q172L
# In short: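 Rates are followed as NADH absorbance increase at 340 nm, with recombinant AKR1C2 (0.3 µM, added last) and 180 µM final 1-acenaphthenol. The mix is 2.3 mM NAD⁺, 0.09 M potassium phosphate pH 9.0, 0.005% Triton X-114 and 0.05% DMSO, plus test compound in DMSO. Duplicates, two independent experiments. IC50 is fitted from residual activity vs log concentration; inhibition mode, KM, KI and α are fitted from kinetics.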
# [3] = pH 9, read-out: AKR1C1 Inhibition (%) 100 μM
# [4] = pH 9, read-out: AKR1C2 Inhibition (%) 100 μM
Compound,IC50 [1] [nM],inhibition at 10 µM [1] [%],"inhibition at 100 µM [1, 3] [%]",IC50 [2] [nM],inhibition at 10 µM [2] [%],"inhibition at 100 µM [2, 4] [%]",Ki [1] [nM],Type of inhibition of AKR1C1 ([1]; kinetic studies),inhibition at 100 µM ([1]; read-out: Biological activity AKR1C1 (biological inhibition at 100 μM)) [%],inhibition at 100 µM ([2]; read-out: Biological activity AKR1C2 (biological inhibition at 100 μM)) [%]
"C[C@@]12CC[C@@H]3c4cc(Br)c(O)c(Cl)c4CC[C@H]3[C@@H]1CCC2=O [2_2Br,4Cl, 2-bromo-4-chloro-3-hydroxy-13α-oestra-1,3,5(10)-trien-17-one]",1700,80,92.3,3100,80,99,–,–,–,–
"C[C@@]12CC[C@@H]3c4cc(Br)c(O)c(I)c4CC[C@H]3[C@@H]1CCC2=O [2_2Br,4I, 2-bromo-3-hydroxy-4-iodo-13α-oestra-1,3,5(10)-trien-17-one]",7200,67,100,4400,75,100,–,–,–,–
"C[C@@]12CC[C@@H]3c4cc(Cl)c(O)c(Br)c4CC[C@H]3[C@@H]1CCC2=O [2_2Cl,4Br, 4-bromo-2-chloro-3-hydroxy-13α-oestra-1,3,5(10)-trien-17-one]",1900,80,93.9,–,65,91.9,–,–,–,–
"C[C@@]12CC[C@@H]3c4cc(Cl)c(O)c(I)c4CC[C@H]3[C@@H]1CCC2=O [2_2Cl,4I, 2-chloro-3-hydroxy-4-iodo-13α-oestra-1,3,5(10)-trien-17-one]",–,50,82.6,4600,73,89.2,–,–,–,–
"C[C@@]12CC[C@@H]3c4cc(I)c(O)c(Br)c4CC[C@H]3[C@@H]1CCC2=O [2_2I,4Br, 4-bromo-3-hydroxy-2-iodo-13α-oestra-1,3,5(10)-trien-17-one]",700,90.7,93.4,–,59.5,74.7,570,mixed type of inhibition,93.4,74.7
"C[C@@]12CC[C@@H]3c4cc(I)c(O)c(Cl)c4CC[C@H]3[C@@H]1CCC2=O [2_2I,4Cl, 4-chloro-3-hydroxy-2-iodo-13α-oestra-1,3,5(10)-trien-17-one]",800,90,99,7100,73,87.5,–,–,–,–
